Data taken from ChEMBL document CHEMBL1124774, “Synthesis and biological activity of some derivatives of rifamycin P” (1990).
Converted amounts (≈) assume the structure as drawn.

How the values were obtained:
Klebsiella pneumoniae = assay: In vitro antibacterial activity of compound against Klebsiella pneumoniae ISM; assay type: functional
[1] = system: Mycobacterium scrofulaceum; assay: In vitro activity of compound against slowly growing Mycobacterium scrofulaceum 1292; assay type: functional
Summary of the method: (§1)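 Medium was Middlebrook 7H10 agar with 2% glycerol and 10% OADC. Organisms from Loevenstein-Jensen slants were grown in 7H9 broth with 0.5% Tween and 10% OADC, adjusted to McFarland no. 1, and spotted with a multipoint inoculator. Sealed plates were incubated at 22, 30 or 37 °C for 4-20 days depending on strain.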

[2] = system: Mycobacterium scrofulaceum; assay: In vitro activity of compound against slowly growing Mycobacterium scrofulaceum 1293; assay type: functional; summary of the method: as §1
[3] = system: Mycobacterium scrofulaceum; assay: In vitro activity of compound against slowly growing Mycobacterium scrofulaceum 1297; assay type: functional; summary of the method: as §1
[4] = system: Mycobacterium scrofulaceum; assay: In vitro activity of compound against slowly growing Mycobacterium scrofulaceum 1301; assay type: functional; summary of the method: as §1
Mycobacterium xenopi [5] = assay: In vitro activity compound against slowly growing Mycobacterium xenopi 1446; assay type: functional; summary of the method: as §1
Mycobacterium xenopi [6] = assay: In vitro activity of compound against slowly growing Mycobacterium xenopi 554; assay type: functional; summary of the method: as §1
Mycobacterium xenopi [7] = assay: In vitro activity of compound against slowl growingy Mycobacterium xenopi 555; assay type: functional; summary of the method: as §1
Mycolicibacterium phlei [8] = assay: In vitro activity of compound against rapidly growing Mycobacterium phlei 141; assay type: functional; summary of the method: as §1
Mycolicibacterium phlei [9] = assay: In vitro activity of compound against rapidly growing Mycobacterium phlei 1283; assay type: functional; summary of the method: as §1
Mycolicibacterium phlei [10] = assay: In vitro activity of compound against rapidly growing Mycobacterium phlei 1289; assay type: functional; summary of the method: as §1
Mycobacterium kansasii [11] = assay: In vitro activity compound against slowly growing Mycobacterium kansasii 1298; assay type: functional; summary of the method: as §1
Mycobacterium kansasii [12] = assay: In vitro activity of compound against slowly growing Mycobacterium kansasii 1299; assay type: functional; summary of the method: as §1
Mycobacterium marinum [13] = assay: In vitro activity of compound against slowly growing Mycobacterium marinum 1388; assay type: functional; summary of the method: as §1
Mycobacterium marinum [14] = assay: In vitro activity of compound against slowly growing Mycobacterium marinum 1390; assay type: functional; summary of the method: as §1
Mycobacterium marinum [15] = assay: In vitro activity of compound against slowly growing Mycobacterium marinum 1391; assay type: functional; summary of the method: as §1
[16] = system: Mycolicibacterium fortuitum; assay: In vitro activity of compound against rapidly growing Mycobacterium fortuitum 114; assay type: functional; summary of the method: as §1
[17] = system: Mycolicibacterium fortuitum; assay: In vitro activity of compound against rapidly growing Mycobacterium fortuitum 1285; assay type: functional; summary of the method: as §1
[18] = system: Mycolicibacterium fortuitum; assay: In vitro activity of compound against rapidly growing Mycobacterium fortuitum 1287; assay type: functional; summary of the method: as §1
[19] = system: Mycolicibacterium fortuitum; assay: In vitro activity compound against rapidly growing Mycobacterium fortuitum 1302; assay type: functional; summary of the method: as §1
[20] = system: Mycolicibacterium fortuitum; assay: In vitro activity of compound against rapidly growing Mycobacterium fortuitum 140; assay type: functional; summary of the method: as §1
[21] = system: Mycolicibacterium fortuitum; assay: In vitro activity compound against rapidly growing Mycobacterium fortuitum 1440; assay type: functional; summary of the method: as §1
[22] = system: Mycolicibacterium fortuitum; assay: In vitro activity of compound against rapidly growing Mycobacterium fortuitum 646; assay type: functional; summary of the method: as §1
Mycobacterium gordonae [23] = assay: In vitro activity of compound against slowly growing Mycobacterium gordonae 1294; assay type: functional; summary of the method: as §1
Mycobacterium gordonae [24] = assay: In vitro activity of compound against slowly growing Mycobacterium gordonae 1441; assay type: functional; summary of the method: as §1
Mycobacterium kansasii [25] = assay: In vitro activity compound against slowly growing Mycobacterium kansasii 1291; assay type: functional; summary of the method: as §1
[26] = system: Mycolicibacterium flavescens; assay: In vitro activity of compound against rapidly growing Mycobacterium flavescens 1284; assay type: functional; summary of the method: as §1
[27] = system: Mycolicibacterium flavescens; assay: In vitro activity of compound against rapidly growing Mycobacterium flavescens 1286; assay type: functional; summary of the method: as §1
Mycobacterium marinum [28] = assay: In vitro activity of compound against slowly growing Mycobacterium marinum 1392 h; assay type: functional; summary of the method: as §1
Mycobacterium marinum [29] = assay: In vitro activity of compound against slowly growing Mycobacterium marinum 1393; assay type: functional; summary of the method: as §1
Mycobacterium marinum [30] = assay: In vitro activity of compound against slowly growing Mycobacterium marinum 1394; assay type: functional; summary of the method: as §1
Mycobacterium marinum [31] = assay: In vitro activity of compound against slowly growing Mycobacterium marinum 1447; assay type: functional; summary of the method: as §1
[32] = system: Mycobacterium tuberculosis; assay: In vitro antibacterial activity of compound against Mycobacterium tuberculosis H37Rv ATCC 9660; assay type: functional
Mycobacterium avium = assay: 50% inhibition of the 20 Mycobacterium (MAC) avium complex clinical isolates; assay type: functional
Summary of the method: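 Agar-dilution MICs, 2-fold dilutions over 128-0.0001 μg/mL, on Middlebrook 7H10 agar with 2% glycerol and 10% OADC. Organisms from Loevenstein-Jensen slants were grown in 7H9 broth with 0.5% Tween and 10% OADC, adjusted to McFarland no. 1, and spotted with a multipoint inoculator. Plates were sealed and incubated at 22, 30 or 37 °C for 4-20 days depending on strain.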

Neisseria gonorrhoeae = assay: In vitro antibacterial activity of compound against Neisseria gonorrhoeae ISM 68/126; assay type: functional
Pseudomonas aeruginosa = assay: In vitro antibacterial activity of compound against Pseudomonas aeruginosa ATCC 10145; assay type: functional
Summary of the method: (§2)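 Twofold microdilution MIC in Iso-Sensitest broth over 128-0.0001 µg/mL. Inoculum was 10^4 cfu/mL, with incubation at 37 °C for 18-24 h.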

Staphylococcus aureus [33] = assay: Activity in the murine model (OS route) of Staphylococcus aureus tour septicemia; assay type: functional
Summary of the method: (§3)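 Male and female CD1 mice (18-22 g) were infected ip with S. aureus Tour. The challenge was set so untreated mice died within 48 h. Groups were five mice, dosed once daily for 3 days starting immediately after infection. ED50 was calculated on day 10 from the percentage surviving at each dose.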

Staphylococcus aureus [34] = assay: Activity in the murine model (subcutaneous route) of Staphylococcus aureus tour septicemia; assay type: functional; details: sc; summary of the method: as §3
[35] = system: Staphylococcus epidermidis; assay: In vitro antibacterial activity of compound against Staphylococcus epidermidis ATCC 12228; assay type: functional; summary of the method: as §2
Streptococcus pyogenes = assay: In vitro antibacterial activity of compound against Streptococcus pyogenes C 203 SKF 13400; assay type: functional
Summary of the method: (§4)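 Streptococcal MICs were run by twofold microdilution in Todd-Hewitt broth over 128-0.0001 µg/mL. Inoculum was 10^4 cfu/mL, with incubation at 37 °C for 18-24 h.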

Staphylococcus aureus [36] = assay: In vitro antibacterial activity of compound against Staphylococcus aureus Tour L 165; assay type: functional; summary of the method: as §2
Streptococcus pneumoniae = assay: In vitro antibacterial activity of compound against Streptococcus pneumoniae UC 41; assay type: functional; summary of the method: as §4
Enterococcus faecalis = assay: In vitro antibacterial activity of compound against Streptococcus faecalis ATCC 7080.; assay type: functional; summary of the method: as §2
[37] = system: Mycolicibacterium fortuitum; assay: In vitro activity of compound against rapidly growing Mycobacterium fortuitum 645; assay type: functional; summary of the method: as §1
Haemophilus influenzae = assay: In vitro antibacterial activity of compound against Haemophilus influenzae ATCC 19418; assay type: functional
Mycobacterium xenopi [38] = assay: In vitro activity of compound against slowly growing Mycobacterium xenopi 556; assay type: functional; summary of the method: as §1
Mycobacteroides chelonae = assay: In vitro activity of compound against rapidly growing Mycobacterium chelonae 1443

What does the source list for `COC1/C=C/OC2(C)Oc3c(C)c(O)c4c(O)c(c(C=NN5CCN(C6CCCC6)CC5)c(O)c4c3C2=O)NC(=O)/C(C)=C\C=C\C(C)C(O)C(C)C(O)C(C)C(OC(C)=O)C1C` (configuration not stated)?
MIC (Klebsiella pneumoniae): 32 µg/mL (≈ 36.5 µM); MIC [1]: 0.016 µg/mL (≈ 0.0182 µM); MIC [2]: 0.032 µg/mL (≈ 0.0365 µM); MIC [3]: 0.063 µg/mL (≈ 0.0718 µM); MIC [4]: 4 µg/mL (≈ 4.56 µM); MIC (Mycobacterium xenopi [5]): 0.25 µg/mL (≈ 0.285 µM); MIC (Mycobacterium xenopi [6]): 0.25 µg/mL (≈ 0.285 µM); MIC (Mycobacterium xenopi [7]): 0.25 µg/mL (≈ 0.285 µM); MIC (Mycolicibacterium phlei [8]): 0.016 µg/mL (≈ 0.0182 µM); MIC (Mycolicibacterium phlei [9]): 0.063 µg/mL (≈ 0.0718 µM); MIC (Mycolicibacterium phlei [10]): 2 µg/mL (≈ 2.28 µM); MIC (Mycobacterium kansasii [11]): 0.063 µg/mL (≈ 0.0718 µM); MIC (Mycobacterium kansasii [12]): 2 µg/mL (≈ 2.28 µM); MIC (Mycobacterium marinum [13]): 0.125 µg/mL (≈ 0.143 µM); MIC (Mycobacterium marinum [14]): 0.5 µg/mL (≈ 0.57 µM); MIC (Mycobacterium marinum [15]): 0.125 µg/mL (≈ 0.143 µM); MIC [16]: 32 µg/mL (≈ 36.5 µM); MIC [17]: 4 µg/mL (≈ 4.56 µM); MIC [18]: 1 µg/mL (≈ 1.14 µM); MIC [19]: 0.5 µg/mL (≈ 0.57 µM); MIC [20]: 32 µg/mL (≈ 36.5 µM); MIC [21]: 32 µg/mL (≈ 36.5 µM); MIC [22]: 32 µg/mL (≈ 36.5 µM); MIC (Mycobacterium gordonae [23]): 0.5 µg/mL (≈ 0.57 µM); MIC (Mycobacterium gordonae [24]): 1 µg/mL (≈ 1.14 µM); MIC (Mycobacterium kansasii [25]): 4 µg/mL (≈ 4.56 µM); MIC [26]: 32 µg/mL (≈ 36.5 µM); MIC [27]: 0.125 µg/mL (≈ 0.143 µM); MIC (Mycobacterium marinum [28]): 0.125 µg/mL (≈ 0.143 µM); MIC (Mycobacterium marinum [29]): 0.125 µg/mL (≈ 0.143 µM); MIC (Mycobacterium marinum [30]): 0.125 µg/mL (≈ 0.143 µM); MIC (Mycobacterium marinum [31]): 0.125 µg/mL (≈ 0.143 µM); MIC [32]: 0.063 µg/mL (≈ 0.0718 µM); MIC50 (Mycobacterium avium): 1 µg/mL (≈ 1.14 µM); MIC (Neisseria gonorrhoeae): 0.5 µg/mL (≈ 0.57 µM); MIC (Pseudomonas aeruginosa): 8 µg/mL (≈ 9.12 µM); ED50 (Staphylococcus aureus [33]): 0.22 mg/kg; ED50 (Staphylococcus aureus [34]): 0.18 mg/kg; MIC [35]: 0.063 µg/mL (≈ 0.0718 µM); MIC (Streptococcus pyogenes): 0.063 µg/mL (≈ 0.0718 µM); MIC (Staphylococcus aureus [36]): 0.063 µg/mL (≈ 0.0718 µM); MIC (Streptococcus pneumoniae): 0.063 µg/mL (≈ 0.0718 µM); MIC (Enterococcus faecalis): 2 µg/mL (≈ 2.28 µM); MIC [37]: 2 µg/mL (≈ 2.28 µM); MIC (Haemophilus influenzae): 0.5 µg/mL (≈ 0.57 µM); MIC (Mycobacterium xenopi [38]): 0.5 µg/mL (≈ 0.57 µM); MIC (Mycobacteroides chelonae): > 128 µg/mL
